Reference: ChEMBL document CHEMBL1275449, “Potent in vitro antifungal activities of naturally occurring acetylenic acids” (Antimicrob Agents Chemother, 2008)
Converted amounts (≈) assume the structure as drawn.

Experiments:
[1] = test system: Cryptococcus neoformans; assay: Antifungal activity against Cryptococcus neoformans ATCC 66031 after 72 hrs by CLSI method; type: functional, organism-based; conditions: ATCC 66031, 72 h
Method in brief: (§1)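 SD broth replaced RPMI because growth in RPMI was poor; other CLSI conditions were kept. Inoculum was 1.5 × 10³ CFU/ml from colonies on SD agar, checked by plating. Twofold serial dilutions (11 concentrations) in 20% DMSO-saline were tested in duplicate. OD530 was read before and after incubation at 35°C for 72 h. Percent growth gave IC50; the MIC is the lowest concentration with no detectable growth.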

[2] = test system: Aspergillus niger; assay: Antifungal activity against Aspergillus niger ATCC 16404 after 48 h by CLSI method; conditions: ATCC 16404, 48 h
[3] = test system: Candida albicans; assay: Antifungal activity against Candida albicans ATCC 60193 after 48 hrs by CLSI method; type: functional, organism-based; conditions: ATCC 60193, 48 h
Method in brief: (§2)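 CLSI broth microdilution. Colonies from 24–72 h SD agar suspended in saline and sized by OD630 standard curve. Inoculum 1.5 × 10³ CFU/ml (final) in RPMI 1640 (0.2% dextrose, 0.03% glutamine, 0.165 M MOPS, pH 7.0). Twofold dilutions (11 levels) from 20% DMSO-saline, in duplicate. 35°C for 48 h, OD530 read before and after. IC50 fitted from % growth. MIC: no detectable growth. MFC: subculture onto SD agar.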

[4] = test system: Candida parapsilosis; assay: Antifungal activity against Candida parapsilosis ATCC 22019 after 48 hrs by CLSI method; type: functional, organism-based; conditions: Lodderomyces parapsilosis, ATCC 22019, 48 h
Method in brief: (§3)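 Yeast suspensions made from 3-5 colonies off 24-72 h SD agar plates in saline. They were diluted by OD630 standard curve in RPMI 1640 (0.2% dextrose, 0.03% glutamine, 0.165 M MOPS, pH 7.0) to 1.5 × 10³ CFU/ml. Twofold dilutions (11 concentrations, 20% DMSO-saline) run in duplicate. OD530 read before and after 35°C, 48 h. Line values are top test concentrations; no-growth endpoints give MIC/MFC.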

[5] = test system: Candida tropicalis; assay: Antifungal activity against Candida tropicalis ATCC 750 after 48 hrs by CLSI method; type: functional, organism-based; conditions: ATCC 750, 48 h; method in brief: as §3
[6] = test system: Aspergillus flavus; assay: Antifungal activity against Aspergillus flavus ATCC 204304 after 48 h by CLSI method; conditions: ATCC 204304, 48 h
[7] = test system: Candida albicans; assay: Antifungal activity against Candida albicans ATCC 14053 after 48 hrs by CLSI method; type: functional, organism-based; conditions: ATCC 14053, 48 h; method in brief: as §2
[8] = test system: SK-MEL; assay: Cytotoxicity against human SK-MEL cells up to 32 uM by neutral red method; type: cell-based
Method in brief: (§4)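 Neutral red uptake cytotoxicity, top concentration 32 μM.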

[9] = test system: Trichophyton mentagrophytes; assay: Antifungal activity against Trichophyton mentagrophytes ATCC MYA-4439 by CLSI method; type: functional, organism-based
Method in brief: (§5)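 Growth scraped from 1- to 6-week-old potato dextrose slants and filtered through Miracloth. Diluted in 5% Alamar blue-RPMI 1640 (MOPS pH 7.0) to 2.7 × 10⁴ CFU/ml. Eleven twofold dilutions in duplicate. Fluorescence at 544 nm excitation/590 nm emission read before and after 35°C, 5 days. IC50 fitted from percent growth. MIC taken as no detectable growth; MFC from clear or blue wells plated on PD agar.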

[10] = test system: SK-OV-3; assay: Cytotoxicity against human SKOV3 cells up to 32 uM by neutral red method; type: cell-based; method in brief: as §4
[11] = test system: Aspergillus fumigatus; assay: Antifungal activity against Aspergillus fumigatus ATCC 204305 after 48 h by CLSI method; conditions: ATCC 204305, 48 h
[12] = test system: Nakaseomyces glabratus; assay: Antifungal activity against Candida glabrata ATCC 90030 after 48 hrs by CLSI methodCandida glabrata; type: functional, organism-based; conditions: ATCC 90030, 48 h
Method in brief: (§6)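 Candida inocula came from 24–72-h SD agar colonies suspended in saline. They were diluted by OD630 standard curve into RPMI 1640 (0.2% dextrose, 0.03% glutamine, 0.165 M MOPS, pH 7.0) to 1.5 × 10³ CFU/ml. Compounds were run as 11 twofold dilutions in 20% DMSO-saline, in duplicate, at 35°C for 48 h, with OD530 read before and after. Percent growth at the top concentration, IC50, MIC, and MFC (SD agar plating) were derived.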

[13] = test system: KB; assay: Cytotoxicity against human KB cells up to 32 uM by neutral red method; type: cell-based; method in brief: as §4
[14] = test system: Candida albicans; assay: Antifungal activity against Fluconazole resistant Candida albicans clinical isolate 17 after 48 hrs by CLSI method; type: functional, organism-based; method in brief: as §2
[15] = test system: Candida albicans; assay: Antifungal activity against Candida albicans ATCC 200955 after 48 hrs by CLSI method; type: functional, organism-based; conditions: ATCC 200955, 48 h; method in brief: as §2
[16] = test system: BT-549; assay: Cytotoxicity against human BT549 cells up to 32 uM by neutral red method; type: cell-based; method in brief: as §4
[17] = test system: Trichophyton rubrum; assay: Antifungal activity against Trichophyton rubrum ATCC 10218 by CLSI method; type: functional, organism-based; method in brief: as §5
[18] = test system: Aspergillus fumigatus; assay: Antifungal activity against Aspergillus fumigatus ATCC 90906 after 48 h by CLSI method; conditions: ATCC 90906, 48 h
[19] = test system: Cryptococcus neoformans; assay: Antifungal activity against Cryptococcus neoformans ATCC 90113 after 72 hrs by CLSI method; type: functional, organism-based; conditions: ATCC 90113, 72 h; method in brief: as §1
[20] = test system: Trichophyton mentagrophytes; assay: Antifungal activity against Trichophyton mentagrophytes ATCC 9533 by CLSI method; type: functional, organism-based; method in brief: as §5
[21] = test system: Vero; assay: Cytotoxicity against African green monkey Vero cells up to 32 uM by neutral red method; type: cell-based; conditions: chlorocebus sabaeus; method in brief: as §4
[22] = test system: Trichophyton rubrum; assay: Antifungal activity against Trichophyton rubrum ATCC MYA-4438 by CLSI method; type: functional, organism-based; method in brief: as §5
[23] = test system: Candida albicans; assay: Antifungal activity against Fluconazole resistant Candida albicans clinical isolate 1 after 48 hrs by CLSI method; type: functional, organism-based; method in brief: as §2
[24] = test system: LLC-PK1; assay: Cytotoxicity against pig LLC-PK1 cells up to 32 uM by neutral red method; type: cell-based, Sus scrofa; method in brief: as §4
[25] = test system: Candida albicans; assay: Antifungal activity against Candida albicans ATCC 90028 after 48 hrs by CLSI method; type: functional, organism-based; conditions: ATCC 90028, 48 h; method in brief: as §2
[26] = test system: Pichia kudriavzevii; assay: Antifungal activity against Candida krusei ATCC 6258 after 48 hrs by CLSI method; type: functional, organism-based; conditions: ATCC 6258, 48 h; method in brief: as §6
[27] = test system: Candida albicans; assay: Antifungal activity against Candida albicans ATCC 32354 after 48 hrs by CLSI method; type: functional, organism-based; conditions: ATCC 32354, 48 h; method in brief: as §2

SMILES: CCCCCCCCCC#CCCCCC(=O)O
- IC50 [1]: 1.2 µM
- MFC [1]: 99.1 µM (≈ 25 µg/mL)
- MIC [1]: 49.5 µM (≈ 12.5 µg/mL)
- IC50 [2]: 101 µM
- IC50 [3]: 85.9 µM
- IC50 [4]: > 198 µM
- IC50 [5]: 29.5 µM
- MFC [5]: 99.1 µM (≈ 25 µg/mL)
- MIC [5]: 74.3 µM (≈ 18.8 µg/mL)
- IC50 [6]: 106 µM
- MFC [6]: 198 µM (≈ 50 µg/mL)
- MIC [6]: 198 µM (≈ 50 µg/mL)
- IC50 [7]: 81.8 µM
- Activity [8]: Non-toxic
- IC50 [9]: 3.9 µM
- MFC [9]: 12.4 µM (≈ 3.13 µg/mL)
- MIC [9]: 9.3 µM (≈ 2.35 µg/mL)
- Activity [10]: Non-toxic
- IC50 [11]: 9.4 µM
- MFC [11]: 198 µM (≈ 50 µg/mL)
- MIC [11]: 37.1 µM (≈ 9.36 µg/mL)
- IC50 [12]: > 198 µM
- Activity [13]: Non-toxic
- IC50 [14]: 23.3 µM
- MFC [14]: 198 µM (≈ 50 µg/mL)
- MIC [14]: 99.1 µM (≈ 25 µg/mL)
- IC50 [15]: 47.8 µM
- MIC [15]: 198 µM (≈ 50 µg/mL)
- Activity [16]: Non-toxic
- IC50 [17]: 8.7 µM
- MFC [17]: 24.8 µM (≈ 6.26 µg/mL)
- MIC [17]: 24.8 µM (≈ 6.26 µg/mL)
- IC50 [18]: 166 µM
- IC50 [19]: 52.4 µM
- IC50 [20]: 2.3 µM
- MFC [20]: 6.2 µM (≈ 1.56 µg/mL)
- MIC [20]: 4.6 µM (≈ 1.16 µg/mL)
- Activity [21]: Non-toxic
- IC50 [22]: 3.8 µM
- MFC [22]: 198 µM (≈ 50 µg/mL)
- MIC [22]: 31 µM (≈ 7.82 µg/mL)
- IC50 [23]: 40.5 µM
- MIC [23]: 99.1 µM (≈ 25 µg/mL)
- Activity [24]: Non-toxic
- IC50 [25]: 56.8 µM
- MIC [25]: 99.1 µM (≈ 25 µg/mL)
- IC50 [26]: 2.9 µM
- MFC [26]: 49.5 µM (≈ 12.5 µg/mL)
- MIC [26]: 6.2 µM (≈ 1.56 µg/mL)
- IC50 [27]: 50.3 µM
- MIC [27]: 198 µM (≈ 50 µg/mL)
